Laboratory results taken from ChEMBL document CHEMBL5321217, “Identification of pyrrolo[3',4':3,4]cyclohepta[1,2-d][1,2]oxazoles as promising new candidates for the treatment of lymphomas” (Eur J Med Chem, 2023).
Calls of active or inactive are those of the source. The calls are words filed in the database; no cut-off is given here.

What was measured:
NCI-H522 = assay: Antiproliferative activity against human NCI-H522 cells assessed as growth inhibition incubated for 72 hrs by MTT assay; type: functional
NCI-H460 = assay: Antiproliferative activity against human NCI-H460 cells assessed as growth inhibition incubated for 72 hrs by MTT assay; type: functional
NCI-H322M = assay: Antiproliferative activity against human NCI-H322M cells assessed as growth inhibition incubated for 72 hrs by MTT assay; type: functional
MOLT-4 = assay: Antiproliferative activity against human MOLT-4 cells assessed as growth inhibition incubated for 72 hrs by MTT assay; type: functional
EKVX = assay: Antiproliferative activity against human EKVX cells assessed as growth inhibition incubated for 72 hrs by MTT assay; type: functional
HCT-116 = assay: Antiproliferative activity against human HCT-116 cells assessed as growth inhibition incubated for 72 hrs by MTT assay; type: functional
HT-29 = assay: Antiproliferative activity against human HT-29 cells assessed as growth inhibition incubated for 72 hrs by MTT assay; type: functional
SW-620 = assay: Antiproliferative activity against human SW-620 cells assessed as growth inhibition incubated for 72 hrs by MTT assay; type: functional
SF-268 = assay: Antiproliferative activity against human SF-268 cells assessed as growth inhibition incubated for 72 hrs by MTT assay; type: functional
SNB-19 = assay: Antiproliferative activity against human SNB-19 cells assessed as growth inhibition incubated for 72 hrs by MTT assay; type: functional
SNB-75 = assay: Antiproliferative activity against human SNB-75 cells assessed as growth inhibition incubated for 72 hrs by MTT assay; type: functional
U-251 = assay: Antiproliferative activity against human U-251 cells assessed as growth inhibition incubated for 72 hrs by MTT assay; type: functional
MDA-MB-435 = assay: Antiproliferative activity against human MDA-MB-435 cells assessed as growth inhibition incubated for 72 hrs by MTT assay; type: functional
SK-MEL-5 = assay: Antiproliferative activity against human SK-MEL-5 cells assessed as growth inhibition incubated for 72 hrs by MTT assay; type: functional
IGROV-1 = assay: Antiproliferative activity against human IGROV-1 cells assessed as growth inhibition incubated for 72 hrs by MTT assay; type: functional
OVCAR-5 = assay: Antiproliferative activity against human OVCAR-5 cells assessed as growth inhibition incubated for 72 hrs by MTT assay; type: functional
OVCAR-8 = assay: Antiproliferative activity against human OVCAR-8 cells assessed as growth inhibition incubated for 72 hrs by MTT assay; type: functional
786-0 = assay: Antiproliferative activity against human 786-0 cells assessed as growth inhibition incubated for 72 hrs by MTT assay; type: functional
UO-31 = assay: Antiproliferative activity against human UO-31 cells assessed as growth inhibition incubated for 72 hrs by MTT assay; type: functional
PC-3 = assay: Antiproliferative activity against human PC-3 cells assessed as growth inhibition incubated for 72 hrs by MTT assay; type: functional
DU-145 = assay: Antiproliferative activity against human DU-145 cells assessed as growth inhibition incubated for 72 hrs by MTT assay; type: functional
MDA-MB-231 = assay: Antiproliferative activity against human MDA-MB-231 cells assessed as growth inhibition incubated for 72 hrs by MTT assay; type: functional
BT-549 = assay: Antiproliferative activity against human BT-549 cells assessed as growth inhibition incubated for 72 hrs by MTT assay; type: functional
T47D = assay: Antiproliferative activity against human T47D cells assessed as growth inhibition incubated for 72 hrs by MTT assay; type: functional
VL51 [1] = assay: Antiproliferative activity against human VL51 cells assessed as cell growth inhibition measured after 72 hrs by MTT assay; type: functional, cell-based; details: VL51, 72 h
Method in brief: (§1)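 Lymphoma cells grown in RPMI-1640 with 20% FBS, seeded at 5,000–10,000 cells/well by doubling time. Doses 0–10 μM, 1:2 serial dilution, DMSO ≤0.1%, 72 h at 37 °C, 5% CO2. MTT (5 mg/mL stock) added for 4 h, SDS lysis, A570 read against medium-only blanks. IC50 from triplicate assays.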

SU-DHL10 = assay: Antiproliferative activity against human SU-DHL-10 cells assessed as cell growth inhibition measured after 72 hrs by MTT assay; type: functional, cell-based; details: SU-DHL10, 72 h; method in brief: as §1
Tubulin = assay: Inhibition of tubulin assembly (unknown origin); type: protein-complex assay, Homo sapiens
A549 = assay: Induction of cell cycle arrest in human A549 cells assessed as reduction in accumulation of cells at S phase at 1 uM incubated for 24 hrs by PI staining based flow cytometry analysis; type: functional
Method in brief: (§2)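 Seeding in 6-well plates, 2 mL medium: A549 5×10^4, CCRF-CEM 2.5×10^5, VL51 2.0×10^5. 24 h treatment, A549 detached with trypsin-EDTA. Cells fixed in 70% ice-cold ethanol, PI-labelled, analysed by flow cytometry. Mean of two independent experiments.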

VL51 [2] = assay: Induction of cell cycle arrest in human VL51 cells assessed as reduction in accumulation of cells at S phase at 1 uM incubated for 24 hrs by PI staining based flow cytometry analysis; type: functional; method in brief: as §2
VL51 [3] = assay: Induction of cell cycle arrest in human VL51 cells assessed as accumulation of cells at M phase by measuring p-Histone H3 positive cells incubated for 24 hrs by PI staining based flow cytometry analysis; type: functional; details: dose 0.5-1 µM
VL51 [4] = assay: Induction of apoptosis in human VL51 cells assessed as increase in apoptotic cells incubated for 48 hrs by annexin V-FITC and PI staining based flow cytometry analysis; type: functional, cell-based; details: dose 1-5 µM
Method in brief: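 Cells exposed to several concentrations for 48 h, then stained with annexin V-FITC and PI and read by flow cytometry (FL1/FL3). Apoptotic cells = annexin V-positive plus annexin V/PI double-positive. Mean of three independent experiments.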

VL51 [5] = assay: Induction of mitochondrial membrane potential depolarization in human VL51 cells at 0.5 to 1 uM measured after 24 hrs by JC-1 fluorescent dye based flow cytometry analysis; type: functional, cell-based; details: dose 0.5-1 µM
Method in brief: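 VL51 cells treated 24 h at 0.5 and 1.0 μM, labelled with JC-1, analysed by flow cytometry in FL1 and FL2 channels.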

CCRF-CEM = assay: Induction of cell cycle arrest in human CCRF-CEM cells assessed as accumulation of cells at G2/M phase at 1 uM incubated for 24 hrs by PI staining based flow cytometry analysis; type: functional; method in brief: as §2
VL51 [6] = assay: Antiproliferative activity against human VL51 cells assessed as reduction in cell proliferation at 1 uM measured after 72 hrs by MTT assay relative to control; type: functional; set-up: scale not given: the % may be the effect or the level left
Method in brief: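 Single-dose 1 μM screen in lymphoma cells (RPMI-1640, 20% FBS; 5,000–10,000 cells/well), 72 h at 37 °C, 5% CO2, DMSO ≤0.1%. MTT for 4 h, SDS lysis, absorbance at 570 nm. Proliferation expressed as percent of untreated control.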

[7] = Antiproliferative activity against human HBL1 cells assessed as reduction in cell proliferation at 1 uM measured after 72 hrs by MTT assay relative to control; type: functional; set-up: scale not given: the % may be the effect or the level left
Method in brief: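 Single-dose screen at 1 μM for 72 h at 37 °C, 5% CO2 (DMSO ≤0.1%). Cells in RPMI-1640 with 20% FBS, seeded at 5,000–10,000 cells/well. MTT added for 4 h, SDS lysis, A570 read with medium-only blanks. Percent proliferation relative to untreated cells, run in triplicate.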

SMILES | GI50 (NCI-H522) [nM] | GI50 (NCI-H460) [nM] | GI50 (NCI-H322M) [nM] | GI50 (MOLT-4) [nM] | GI50 (EKVX) [nM] | GI50 (HCT-116) [nM] | GI50 (HT-29) [nM] | GI50 (SW-620) [nM] | GI50 (SF-268) [nM] | GI50 (SNB-19) [nM] | GI50 (SNB-75) [nM] | GI50 (U-251) [nM] | GI50 (MDA-MB-435) [nM] | GI50 (SK-MEL-5) [nM] | GI50 (IGROV-1) [nM] | GI50 (OVCAR-5) [nM] | GI50 (OVCAR-8) [nM] | GI50 (786-0) [nM] | GI50 (UO-31) [nM] | GI50 (PC-3) [nM] | also measured
COc1ccc(Cn2cc3c(c2-c2cc(OC)c(OC)c(OC)c2)CCCc2cnoc2-3)cc1N | 260 | 400 | 840 | 650 | 2670 | 400 | 420 | 430 | 1450 | 810 | 380 | 510 | 240 | 1130 | 1560 | 1440 | 1570 | 520 | 690 | 430 | GI50 (DU-145): 840 nM; GI50 (MDA-MB-231): 1150 nM; GI50 (BT-549): 250 nM; GI50 (T47D): 390 nM; IC50 (VL51 [1]): 100 nM; IC50 (SU-DHL10): 500 nM; IC50 (Tubulin): 18000 nM; Activity (A549): Active; Activity (VL51 [2]): Active; Activity (VL51 [3]): Dose-Dependent Effect; Activity (VL51 [4]): Dose-Dependent Effect; Activity (VL51 [5]): Active; Activity (CCRF-CEM): Active; Activity (VL51 [6]): >50%; Activity [7]: >50%
COc1ccc(Cn2cc3c(c2-c2cc(OC)c(OC)c(OC)c2)CCCc2cnoc2-3)cc1 | 980 | 500 | 3280 | 800 | 3000 | 390 | 1130 | 470 | 4720 | 1530 | 870 | 4470 | 230 | 2000 | 560 | 3720 | 4300 | 670 | 920 | 850 | GI50 (DU-145): 4110 nM; GI50 (MDA-MB-231): 2540 nM; GI50 (BT-549): 480 nM; GI50 (T47D): 1850 nM; IC50 (VL51 [1]): 400 nM; IC50 (SU-DHL10): 1800 nM; IC50 (Tubulin): > 20000 nM; Activity (A549): Active; Activity (VL51 [2]): Active; Activity (VL51 [3]): Dose-Dependent Effect; Activity (VL51 [4]): Dose-Dependent Effect; Activity (VL51 [5]): Active; Activity (CCRF-CEM): Active; Activity (VL51 [6]): >50%; Activity [7]: >50%
